Series [1] concerns Mus musculus. In words: Antiarthritic activity in DBA/1J mouse collagen-induced arthritis model assessed as reduction of articular bone erosion in arthritic hind paw at 30 mg/kg, ip administered every morning for 12 to 14 days measured post last dose by microCT method relative to vehicle-treated control. The series is classed as functional, organism-based.
In series [2] the target is T1, Protein deacetylase HDAC6 (Homo sapiens) (UniProt Q9UBN7).
T1 sequence (whole entry): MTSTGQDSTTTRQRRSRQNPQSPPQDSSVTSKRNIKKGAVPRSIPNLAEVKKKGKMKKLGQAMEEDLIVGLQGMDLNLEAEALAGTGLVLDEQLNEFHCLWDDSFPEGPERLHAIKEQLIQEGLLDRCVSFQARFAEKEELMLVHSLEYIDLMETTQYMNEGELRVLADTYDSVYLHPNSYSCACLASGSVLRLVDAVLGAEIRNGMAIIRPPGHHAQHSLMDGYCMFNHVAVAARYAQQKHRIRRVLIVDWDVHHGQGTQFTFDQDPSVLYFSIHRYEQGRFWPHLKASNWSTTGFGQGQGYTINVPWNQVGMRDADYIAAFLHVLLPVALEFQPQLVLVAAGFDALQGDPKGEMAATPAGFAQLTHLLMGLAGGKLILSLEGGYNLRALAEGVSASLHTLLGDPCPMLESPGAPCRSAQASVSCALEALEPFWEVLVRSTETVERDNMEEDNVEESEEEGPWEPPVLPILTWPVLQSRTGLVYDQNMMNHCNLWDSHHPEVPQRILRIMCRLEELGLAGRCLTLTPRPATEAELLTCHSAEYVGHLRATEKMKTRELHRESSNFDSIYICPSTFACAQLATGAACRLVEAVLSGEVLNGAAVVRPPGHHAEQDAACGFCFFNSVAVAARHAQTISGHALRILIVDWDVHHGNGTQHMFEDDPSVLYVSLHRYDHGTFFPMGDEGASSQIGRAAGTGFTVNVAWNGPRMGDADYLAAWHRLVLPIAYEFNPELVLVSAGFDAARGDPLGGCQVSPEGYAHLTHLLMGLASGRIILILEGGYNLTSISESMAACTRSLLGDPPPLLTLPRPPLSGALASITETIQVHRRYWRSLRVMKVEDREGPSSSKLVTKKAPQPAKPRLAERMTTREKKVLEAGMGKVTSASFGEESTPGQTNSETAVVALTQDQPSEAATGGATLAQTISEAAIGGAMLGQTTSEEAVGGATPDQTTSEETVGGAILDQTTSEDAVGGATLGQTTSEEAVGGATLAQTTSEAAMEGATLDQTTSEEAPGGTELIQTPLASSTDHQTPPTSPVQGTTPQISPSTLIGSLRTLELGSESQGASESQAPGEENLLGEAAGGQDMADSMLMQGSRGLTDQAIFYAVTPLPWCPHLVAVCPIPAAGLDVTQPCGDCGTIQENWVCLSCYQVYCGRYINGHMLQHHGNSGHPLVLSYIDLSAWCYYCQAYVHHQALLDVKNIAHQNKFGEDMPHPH
Conditions: 50 nM.

A further series deals with PBMC. In words: Induction of apoptosis in human PBMC at 50 to 1000 nM after 24 hrs by Annexin V/propidium iodide staining-based flow cytometric method. The series is classed as cell-based. The following applies: 1 µM.
Series [3] deals with T1, Protein deacetylase HDAC6 (Homo sapiens). Conditions: 50 nM. The source holds these as a separate data set.
Series [4] concerns Mus musculus. Put plainly: Antiarthritic activity in DBA/1J mouse collagen-induced arthritis model assessed as decrease in sign of synovial inflammation at 30 mg/kg, ip administered every morning for 12 to 14 days. It is filed as functional, organism-based. Summed up:
(§1)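 Collagen type II-induced arthritis in mice, treated at 30 mg/kg versus vehicle. Arthritic paws were assessed histologically for synovial inflammation, cellular invasion, cartilage degradation and bone erosion.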

Series [5] relates to Mus musculus. Put plainly: Antiarthritic activity in DBA/1J mouse collagen-induced arthritis model assessed as decrease in cellular invasion at 30 mg/kg, ip administered every morning for 12 to 14 days. The series is classed as functional, organism-based. Summed up:
as §1

Another series addresses T2, Histone deacetylase 8 (Homo sapiens, UniProt Q9BY41).
T2 sequence (Q9BY41 whole entry): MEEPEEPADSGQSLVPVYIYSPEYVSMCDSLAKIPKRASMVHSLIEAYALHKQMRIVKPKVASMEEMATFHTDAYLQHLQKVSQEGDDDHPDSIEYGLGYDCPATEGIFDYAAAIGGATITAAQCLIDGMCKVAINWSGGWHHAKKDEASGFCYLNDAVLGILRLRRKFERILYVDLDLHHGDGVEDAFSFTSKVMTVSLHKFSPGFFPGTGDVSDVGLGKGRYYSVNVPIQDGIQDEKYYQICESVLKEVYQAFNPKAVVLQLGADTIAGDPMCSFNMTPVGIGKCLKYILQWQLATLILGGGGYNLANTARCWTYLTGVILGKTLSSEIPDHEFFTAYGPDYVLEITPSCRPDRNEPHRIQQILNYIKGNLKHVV
Put plainly: Inhibition of recombinant human C-terminal His-tagged HDAC8 (1 to 377 residues) expressed in baculovirus-infected insect cells using RHK(Ac)K(Ac)AMC as substrate after 60 mins by fluorimeter.

The next series deals with Jurkat. Put plainly: Cell cycle arrest in human Jurkat cells at 5 to 1000 nM after 24 hrs by propidium iodide staining-based flow cytometric method. The series is classed as functional.
Series [6] deals with Mus musculus. In words: In vivo inhibition of HDAC6 in DBA/1J mouse assessed as induction of tubulin acetylation in liver at 0.6 mg […] by Western blot method. It is filed as functional, organism-based.
Series [7] relates to Mus musculus. In words: Toxicity in DBA/1J mouse collagen-induced arthritis model assessed as effect on hemoglobin concentration at 30 mg/kg, ip administered every morning for 12 to 14 days measured post last dose relative to vehicle-treated control. The series is classed as organism-based. The following applies: in vivo.
In series [8] the test system is Mus musculus. In words: Antiarthritic activity in DBA/1J mouse collagen-induced arthritis model assessed as decrease in clinical scores at 30 mg/kg, ip administered every morning for 12 to 14 days measured during compound dosing relative to vehicle-treated control. It is filed as functional. More on the design: scale not given: the % may be the effect or the level left. The essentials:
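Collagen type II-induced arthritis in mice, treated at 30 mg/kg versus vehicle. Clinical arthritis score and paw swelling were followed over time from the start of treatment until the end of the experiment.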

The subject of series [9] is Mus musculus. In words: Antiarthritic activity in DBA/1J mouse collagen-induced arthritis model assessed as decrease in bone erosion in joints at 30 mg/kg, ip administered every morning for 12 to 14 days. The series is classed as functional, organism-based. Summed up:
as §1

Series [10] concerns Mus musculus. Put plainly: In vivo inhibition of HDAC6 in DBA/1J mouse assessed as induction of tubulin acetylation in kidney at 0.6 mg […] by Western blot method. It is filed as functional, organism-based. Summed up:
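Male DBA/1J mice received 0.6 mg inhibitor; organs were collected 2.5 h later and stored at −80 °C. Liver and kidney lysates were immunoblotted for acetylated tubulin and compared with untreated controls. Representative of at least two experiments.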

For series [11], the target named is T1, Protein deacetylase HDAC6 (Homo sapiens). The following applies: 50 nM. This is another data set of the same source.
Another series concerns the target Histone deacetylase 2 (Homo sapiens, UniProt Q92769). In words: Inhibition of full length recombinant human C-terminal GST-tagged HDAC2 expressed in baculovirus-infected insect cells using RHKK(Ac)AMC as substrate after 60 mins by fluorimeter.

The source made the active and inactive calls. The calls are words filed in the database; no cut-off is given here.

Histone deacetylase 2, sequence (Q92769 whole entry): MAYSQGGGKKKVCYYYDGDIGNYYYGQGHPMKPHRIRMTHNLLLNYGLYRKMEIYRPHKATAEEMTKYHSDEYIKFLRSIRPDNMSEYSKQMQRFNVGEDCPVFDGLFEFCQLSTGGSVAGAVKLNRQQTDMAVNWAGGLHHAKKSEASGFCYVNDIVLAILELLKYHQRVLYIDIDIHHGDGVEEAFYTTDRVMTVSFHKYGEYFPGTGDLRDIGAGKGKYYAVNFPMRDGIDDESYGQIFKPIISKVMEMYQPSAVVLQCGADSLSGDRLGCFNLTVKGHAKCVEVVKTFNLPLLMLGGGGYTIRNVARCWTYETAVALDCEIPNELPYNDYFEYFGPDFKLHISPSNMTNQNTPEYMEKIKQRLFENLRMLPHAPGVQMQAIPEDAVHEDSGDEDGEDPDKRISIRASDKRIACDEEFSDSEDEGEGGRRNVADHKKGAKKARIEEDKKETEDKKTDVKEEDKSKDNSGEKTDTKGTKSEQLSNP

For `CN1C(=O)C2CN(Cc3c2c2ccccc2n3Cc2ccc(C(=O)NO)cc2)C1=O` (stereo not given), the outcome in the series on Mus musculus [1], in the series on Mus musculus [4], in the series on Mus musculus [5] and with Mus musculus [9] was Active. The inhibition entry (in series [2]; in [3]; with Mus musculus [6]; in the series with Mus musculus [10]; in [11]) was “Active” in each case. Besides, the Activity entry with PBMC is “Non-Toxic”; in the series on Mus musculus [7], “Non-Toxic”; in the series with Mus musculus [8], 25%. The values for the Ki on Histone deacetylase 8 and on Histone deacetylase 2 were 173 nM and 774 nM, respectively. Moreover, the outcome in the series with Jurkat was inactive.

These data come from ChEMBL document CHEMBL4043295, “Marbostat-100 Defines a New Class of Potent and Selective Antiinflammatory and Antirheumatic Histone Deacetylase 6 Inhibitors” (J Med Chem, 2018).
